≈ marks a conversion by molar mass, not a printed value. Calls of active or inactive are those of the source. The calls are words filed in the database; no cut-off is given here.
What was measured:
[1] = system: Escherichia coli; test: Antibacterial activity against ampicillin/ciprofloxacin/gentamicin/tetracycline-resistant Escherichia coli 555 assessed as growth inhibition after 18 to 24 hrs by broth microdilution method; assay type: functional
[2] = system: Escherichia coli; test: Bactericidal activity against ciprofloxacin-resistant Escherichia coli 72 by agar plating method; assay type: functional
[3] = system: Escherichia coli; test: Bactericidal activity against chloroamphenicol/ampicillin/kanamycin/trimethoprim/ciprofloxacin/nalidixic acid-resistant Escherichia coli 85 by agar plating method; assay type: functional
[4] = system: Escherichia coli; test: Bactericidal activity against chloramphenicol/ampicillin/kanamycin/trimethoprim/ciprofloxacin/nalidixic acid-resistant Escherichia coli 132 by agar plating method; assay type: functional
[5] = system: Escherichia coli; test: Bactericidal activity against ampicillin/chloramphenicol/ciprofloxacin/gentamicin/tetracycline-resistant Escherichia coli 401 by agar plating method; assay type: functional
[6] = Inhibition of Escherichia coli DNA topoisomerase-1A using supercoiled pHOT1 plasmid DNA as substrate assessed as inhibition of DNA relaxation after 30 mins by agarose gel electrophoresis
Method in brief: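 Supercoiled plasmid DNA incubated with E. coli Topo IA in the presence of compound at […]. Relaxation products were resolved by electrophoresis on 1% agarose gel.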

[7] = system: Escherichia coli; test: Inhibition of Escherichia coli DNA gyrase using relaxed pHOT1 plasmid DNA as substrate assessed as inhibition of DNA supercoiling up to 100 uM after 30 mins by agarose gel electrophoresis
[8] = species: Homo sapiens; test: Inhibition of human DNA topoisomerase-1B using supercoiled pHOT1 plasmid DNA as substrate assessed as inhibition of DNA relaxation at 100 uM after 30 mins by agarose gel electrophoresis
[9] = system: Escherichia coli; test: Antibacterial activity against Escherichia coli DH5[alpha] assessed as growth inhibition after 18 to 24 hrs by broth microdilution method; assay type: functional
[10] = system: Escherichia coli; test: Antibacterial activity against Escherichia coli ATCC 25922 assessed as growth inhibition after 18 to 24 hrs by broth microdilution method; assay type: functional
[11] = system: Escherichia coli; test: Bactericidal activity against Escherichia coli DH5[alpha] by agar plating method; assay type: functional
[12] = system: Escherichia coli; test: Bactericidal activity against Escherichia coli ATCC 25922 by agar plating method; assay type: functional
[13] = system: Escherichia coli; test: Antibacterial activity against ciprofloxacin-resistant Escherichia coli 72 assessed as growth inhibition after 18 to 24 hrs by broth microdilution method; assay type: functional
[14] = system: Escherichia coli; test: Antibacterial activity against ampicillin/trimethoprim/nalidixic acid-resistant Escherichia coli 118 assessed as growth inhibition after 18 to 24 hrs by broth microdilution method; assay type: functional
[15] = system: Escherichia coli; test: Antibacterial activity against ampicillin/kanamycin/trimethoprim/tetracyclin/ciprofloxacin/nalidixic acid-resistant Escherichia coli 81 assessed as growth inhibition after 18 to 24 hrs by broth microdilution method; assay type: functional
[16] = system: Escherichia coli; test: Antibacterial activity against chloramphenicol/ampicillin/kanamycin/trimethoprim/ciprofloxacin/nalidixic acid-resistant Escherichia coli 132 assessed as growth inhibition after 18 to 24 hrs by broth microdilution method; assay type: functional
[17] = system: Escherichia coli; test: Antibacterial activity against chloramphenicol/ampicillin/kanamycin/trimethoprim/ciprofloxacin/nalidixic acid-resistant Escherichia coli 151 assessed as growth inhibition after 18 to 24 hrs by broth microdilution method; assay type: functional
[18] = system: Escherichia coli; test: Antibacterial activity against ampicillin/chloramphenicol/ciprofloxacin/gentamicin/tetracycline-resistant Escherichia coli 401 assessed as growth inhibition after 18 to 24 hrs by broth microdilution method; assay type: functional
[19] = system: Escherichia coli; test: Bactericidal activity against multidrug-resistant Escherichia coli IS 54 isolated from water source by agar plating method; conditions: IS 54, Water
[20] = system: Escherichia coli; test: Bactericidal activity against ampicillin/tetracycline-resistant Escherichia coli IP18 isolated from water source by agar plating method
[21] = system: Escherichia coli; test: Bactericidal activity against ampicillin/tetracycline/piperacillin-resistant Escherichia coli WB31 isolated from water source by agar plating method
[22] = system: Escherichia coli; test: Bactericidal activity against ampicillin/chloramphenicol/tetracycline/trimethoprim/ciprofloxacin-resistant Escherichia coli KK45 isolated from water source by agar plating method
[23] = system: Escherichia coli; test: Antibacterial activity against ampicillin/tetracycline-resistant Escherichia coli IP18 isolated from water source assessed as growth inhibition after 18 to 24 hrs by broth microdilution method
[24] = system: Escherichia coli; test: Antibacterial activity against tetracycline/trimethoprim-resistant Escherichia coli IST isolated from water source assessed as growth inhibition after 18 to 24 hrs by broth microdilution method
[25] = system: Escherichia coli; test: Bactericidal activity against ampicillin/trimethoprim/cefazolinl/piperacillin/cefuroxime/cefoxitine/cefepime/cefotaxime-resistant Escherichia coli KP21 isolated from water source by agar plating method
[26] = system: Escherichia coli; test: Bactericidal activity against cefazolinl/ampicillin/piperacillin/cefuroxime/cefepime/cefotaxime/tetracycline/ciprofloxacin-resistant Escherichia coli NG3 isolated from water source by agar plating method
[27] = system: Escherichia coli; test: Bactericidal activity against cefazolinl/ampicillin/piperacillin/cefuroxime/cefepime/cefotaxime/tetracycline/trimethoprim-resistant Escherichia coli KK16 isolated from water source by agar plating method
[28] = system: Escherichia coli; test: Antibacterial activity against ampicillin/tetracycline/piperacillin-resistant Escherichia coli WB31 isolated from water source assessed as growth inhibition after 18 to 24 hrs by broth microdilution method
[29] = system: Escherichia coli; test: Antibacterial activity against ampicillin/trimethoprim/piperacillin-resistant Escherichia coli MKNJ isolated from water source assessed as growth inhibition after 18 to 24 hrs by broth microdilution method
[30] = system: Escherichia coli; test: Antibacterial activity against ampicillin/chloramphenicol/tetracycline/trimethoprim/ciprofloxacin-resistant Escherichia coli KK45 isolated from water source assessed as growth inhibition after 18 to 24 hrs by broth microdilution method
[31] = system: Escherichia coli; test: Antibacterial activity against ampicillin/trimethoprim/cefazolinl/piperacillin/cefuroxime/cefoxitine/cefepime/cefotaxime-resistant Escherichia coli KP21 isolated from water source assessed as growth inhibition after 18 to 24 hrs by broth microdilution method
[32] = system: Escherichia coli; test: Antibacterial activity against cefazolinl/ampicillin/piperacillin/cefuroxime/cefepime/cefotaxime/tetracycline/ciprofloxacin-resistant Escherichia coli NG3 isolated from water source assessed as growth inhibition after 18 to 24 hrs by broth microdilution method
[33] = system: Escherichia coli; test: Antibacterial activity against cefazolinl/ampicillin/piperacillin/cefuroxime/cefepime/cefotaxime/tetracycline/trimethoprim-resistant Escherichia coli KK16 isolated from water source assessed as growth inhibition after 18 to 24 hrs by broth microdilution method

Compound `CCOc1ccc(-c2nc3ccc(-c4nc5ccc(N6CCN(CC)CC6)cc5[nH]4)cc3[nH]2)cc1` has an MIC50 [1] of 8 µg/mL (≈ 17.1 µM), an MIC90 [1] of 13.9 µg/mL (≈ 29.8 µM) and an MBC [2] of 8 µg/mL (≈ 17.1 µM). For the same compound, the MBC [3] was 8 µg/mL (≈ 17.1 µM), the MBC [4] was 8 µg/mL (≈ 17.1 µM) and the MBC [5] was 4 µg/mL (≈ 8.57 µM). The IC50 [6] was 5.8 µM, the inhibition [7] was “inactive” and the inhibition [8] was “Active”. The MIC50 [9] was 0.5 µg/mL (≈ 1.07 µM), the MIC90 [9] was 0.7 µg/mL (≈ 1.5 µM) and the MIC50 [10] was 1.78 µg/mL (≈ 3.81 µM). It also gave an MIC90 [10] of 3.1 µg/mL (≈ 6.64 µM), an MBC [11] of 1 µg/mL (≈ 2.14 µM) and an MBC [12] of 4 µg/mL (≈ 8.57 µM). For the same compound, the MIC50 [13] was 4 µg/mL (≈ 8.57 µM), the MIC90 [13] was 7.2 µg/mL (≈ 15.4 µM) and the MIC50 [14] was 1 µg/mL (≈ 2.14 µM). For the same compound, the MIC90 [14] was 1.4 µg/mL (≈ 3 µM), the MIC50 [15] was 4 µg/mL (≈ 8.57 µM) and the MIC90 [15] was 6.5 µg/mL (≈ 13.9 µM). The MIC50 [16] was 4 µg/mL (≈ 8.57 µM), the MIC90 [16] was 7.2 µg/mL (≈ 15.4 µM) and the MIC50 [17] was 4 µg/mL (≈ 8.57 µM). It also gave an MIC90 [17] of 6.8 µg/mL (≈ 14.6 µM), an MIC50 [18] of 2 µg/mL (≈ 4.29 µM) and an MIC90 [18] of 3.7 µg/mL (≈ 7.93 µM). The MBC [19] was 8 µg/mL (≈ 17.1 µM), the MBC [20] was 8 µg/mL (≈ 17.1 µM) and the MBC [21] was 8 µg/mL (≈ 17.1 µM). The MBC [22] was 8 µg/mL (≈ 17.1 µM), the MIC50 [23] was 4 µg/mL (≈ 8.57 µM) and the MIC90 [23] was 7.6 µg/mL (≈ 16.3 µM). It also gave an MIC50 [24] of 4 µg/mL (≈ 8.57 µM), an MIC90 [24] of 3.7 µg/mL (≈ 7.93 µM) and an MBC [25] of 8 µg/mL (≈ 17.1 µM). The MBC [26] was 8 µg/mL (≈ 17.1 µM), the MBC [27] was 2 µg/mL (≈ 4.29 µM) and the MIC50 [28] was 4 µg/mL (≈ 8.57 µM). For the same compound, the MIC90 [28] was 7.2 µg/mL (≈ 15.4 µM), the MIC50 [29] was 4 µg/mL (≈ 8.57 µM) and the MIC90 [29] was 7.6 µg/mL (≈ 16.3 µM). The MIC50 [30] was 4 µg/mL (≈ 8.57 µM), the MIC90 [30] was 7.5 µg/mL (≈ 16.1 µM) and the MIC50 [31] was 4 µg/mL (≈ 8.57 µM). The MIC90 [31] was 6.8 µg/mL (≈ 14.6 µM), the MIC50 [32] was 4 µg/mL (≈ 8.57 µM) and the MIC90 [32] was 7.7 µg/mL (≈ 16.5 µM). For the same compound, the MIC50 [33] was 1 µg/mL (≈ 2.14 µM) and the MIC90 [33] was 1.8 µg/mL (≈ 3.86 µM).

Reference: ChEMBL document CHEMBL3286094, “Synthesis and biological evaluation of novel bisbenzimidazoles as Escherichia coli topoisomerase IA inhibitors and potential antibacterial agents” (J Med Chem, 2014)
